Screening data as filed in PubChem BioAssay.
ROMK mod – modulates human ROMK potassium channel activity. P48048. B-score at 10 µM. actives 2% (n = 130,000). Tet-inducible ROMK, thallium flux fluorescence; actives lie on both sides. AID 1918;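 active = signal ratio slope over the read window, or its plate-corrected B-score, at least 3 SD from the plate mean, either direction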;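 also: B-score of the F/F0 ratio slope over 7 to 12 s after thallium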
Target sequence (P48048 whole entry, looked up): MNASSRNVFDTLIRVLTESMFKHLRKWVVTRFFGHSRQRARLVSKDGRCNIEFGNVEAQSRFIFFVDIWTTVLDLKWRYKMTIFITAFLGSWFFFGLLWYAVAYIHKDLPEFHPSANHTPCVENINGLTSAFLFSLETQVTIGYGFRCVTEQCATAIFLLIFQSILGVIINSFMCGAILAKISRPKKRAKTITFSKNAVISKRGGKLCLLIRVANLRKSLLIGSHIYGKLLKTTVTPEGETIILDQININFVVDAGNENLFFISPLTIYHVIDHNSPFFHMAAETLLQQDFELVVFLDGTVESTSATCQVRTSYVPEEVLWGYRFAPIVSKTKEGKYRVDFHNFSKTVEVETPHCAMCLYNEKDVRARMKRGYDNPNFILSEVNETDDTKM
bCat nuc transl – alters nuclear translocation of beta-catenin in HeLa cells. immunofluorescence imaging. nuclear translocation activity, % at 5 µM. AID 1665. actives 0.3% (n = 190,000);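 active = nuclear translocation activity above 50% at 5 µM, with a well cell count of 50 or more; inconclusive = wells under 50 cells across six images, flagged as toxic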;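 also: per-cell ratio of nuclear to cytoplasmic median beta-catenin stain intensity; plate controls were DMSO negative control for no effect and GSK-3 inhibitor IX positive control for full effect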
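assay system = human HeLa cells, endogenous beta-catenin | times = compound treatment 24 h, 37°C, 5% CO2 | detection = Anti-beta-catenin immunofluorescence on PFA-fixed, Triton-permeabilized cells, DAPI nuclei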
MT stabilizer – stabilizes microtubules in HeLa cells; actives 0.83% (n = 200,000); % tubulin-high responders, % at 10 µM; HeLa tubulin immunostaining HCS, 24 h; share of cells brighter than vehicle mean+2SD;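 active = plate Z-score above 3 for both tubulin-high and condensed-nucleus cell shares, with cell loss under 80%, at 10 µM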;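 also: anti alpha tubulin signal scored within the nucleus-defined area of each cell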
ROMK hit retest – human ROMK channel modulation, retest confirmation; shares compounds with ROMK mod; ROMK thallium flux, fluorescence ratio; hits give low values; AID 1917; actives 54% (n = 3,000); normalized thallium flux (F/F0 slope) at 10 µM;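 active = Flux at 10 µM at least 3 SD below or above vehicle control mean in one or both replicates; inconclusive = no clear call, values can overlap the other calls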
Active calls of the source: *; ? = inconclusive; / = not tested or not shown. Hits are enriched below; roughly 1.9% of the tested compounds scored in any of these assays.

SMILES	ROMK mod	bCat nuc transl	MT stabilizer	ROMK hit retest
CN1CCN(c2ccc(Cl)cc2NC(=O)c2ccc([N+](=O)[O-])cc2)CC1	/	0	/	/
CC(Sc1nnc(-c2ccc(Cl)cc2)n1C)C(N)=O (configuration not stated)	/	-5	2	/
O=C(NN1CCOCC1)c1cc(-c2ccc(Cl)c(Cl)c2)nc2ccccc12	-0.026	-1	4	/
CCCC(=O)N1CCN(c2nc(CC(C)C)c3c(c2C#N)CCC3)CC1	-4.2*	-3	5	0.066*
Cc1ccc2nc(SC(C(=O)c3ccccc3)c3ccccc3)nc(C)c2c1 (configuration not stated)	0.37	5	2	/
S=C(c1ccc(-c2ccc(Br)cc2)o1)N1CCOCC1	2.4*	0	/	0.078
O=C(CCl)Nc1cn(-c2ccccc2)nc1-c1ccccc1	-1.2	1	12	/
Oc1ccc(Br)cc1C=Nc1cccn2cc(-c3ccccc3)nc12	-11*	-1	3	?
CCCCCc1cc(=O)[nH]c(=S)[nH]1	/	0	/	/
COCCN=c1scc(-c2ccco2)n1/N=C/c1ccc(O)c(O)c1O	3.2*	-5	5	0.079
O=C(NC(=S)N1CCc2ccccc21)c1ccccc1Br	/	0	2	/
O=C(Cc1ccccc1)NNc1c2ccccc2nc2ccccc12	-0.14	1	4	/
CCOC(=O)Cn1cc(/C=N/NC(=O)c2cc3ccccc3o2)c2ccccc21	/	-1	/	0.075
Clc1ccc2nc3ccccn3c2c1	3.6*	-3	4	0.092
NC(=O)c1cccc(CC(=O)c2ccccc2)c1	0.22	0	/	/
O=C(CN1CCN(c2ccc([N+](=O)[O-])cc2)CC1)Nc1ccccn1	-3.2*	2	2	0.054*
O=C(COc1ccc(Br)cc1CNC1CCCCC1)NCCc1ccccc1	-5.2*	-10	2	0.048*
COc1ccc(N2CCN(CC(O)COCCOc3ccc(Br)cc3)CC2)cc1 (configuration not stated)	-2.4*	2	3	0.058*
NNC(=O)c1cc(-c2ccc(N)cc2)nc2ccc(Br)cc12	/	1	/	/
CC(=O)c1c(N2CCN(Cc3ccccc3)CC2)nc(=S)n(Cc2ccccc2)c1C	-2.5	-2	2	/
CC[N+](C)(CC)CC(O)COCC1COc2ccccc2O1 (configuration not stated)	/	-1	5	/
COc1cc2c(cc1OC)CN(c1nc(-c3cccnc3)nc3ccccc13)CC2	-0.16	0	5	0.08
Cc1ccccc1N(CC(=O)NC1CCCC1)C(=O)c1oc(C(C)(C)C)cc1C	/	0	1	/
N#Cc1ccc(CO/N=C/c2ccccc2)cc1	-0.11	0	7	/
CCOc1cc(-c2nc(C)c(C(C)=O)n2O)ccc1OCC(=O)Nc1ccccc1	-0.033	0	4	/
SMILES	ROMK mod	bCat nuc transl	MT stabilizer	ROMK hit retest
COc1cccc(-c2nn(C)c3sc(C(=O)Nc4ccc5c(c4)OCCO5)cc23)c1	/	0	3	/
COc1ccc(N2CCN(C(=O)c3ccc(N(C)S(=O)(=O)c4ccc(C)cc4)cc3)CC2)cc1	-1.7	0	3	/
O=C(Cc1ccc(-n2c(=O)c3sccc3n(CC(=O)Nc3ccccc3F)c2=O)cc1)NCc1ccco1	-0.092	-5	1	/
Cc1cc(OC(F)F)ccc1NC(=O)Nc1ccc([N+](=O)[O-])cc1	/	6	5	/
FC(F)(F)c1cnc(COc2cc(Cl)cc(Cl)c2)c(Cl)c1	/	-1	/	0.079
CCn1c(CC(=O)Nc2ccccc2)nnc1SCc1nc2ccccc2c(=O)[nH]1	/	1	/	/
Cc1ccc2[nH]c(-c3cccc(F)c3)cc(=O)c2c1	3.1*	/	27*	0.083
COc1cccc(-c2nn3c(-c4cccc(C)c4)nnc3s2)c1	/	0	4	/
CCSC1=C(C#N)C2(CCCCC2)C(C#N)=C(N)N1	/	0	4	/
COc1ccc(N/C(N)=N/c2nc(CSc3nnc(C)s3)cc(=O)[nH]2)cc1	3.9*	-1	4	0.079
Cc1c(C=O)c2ccccn2c1C(=O)c1cccc([N+](=O)[O-])c1	/	2	4	/
O=c1cc(CSc2nnc(-c3cccs3)n2Cc2ccccc2)nc2sc3ccccc3n12	/	-3	5	0.064*
Brc1ccc(CSc2nnc(-c3ccccn3)n2Cc2ccco2)cc1	0.027	100*	31	/
COc1ccccc1S(=O)(=O)Cc1ccc(C(=O)NC2CCCCC2)o1	/	-4	3	0.083
O=C(O)Cn1ncn(-c2ccc(OC(F)(F)F)cc2)c1=O	0.37	-1	4	/
CCOC(=O)C1=NN(C(=O)Cc2ccccc2)C(O)(C(C)(C)C)C1 (configuration not stated)	-13*	0	1	0.077
COc1ccc(CCNC(=O)CN(c2cccc([N+](=O)[O-])c2)S(C)(=O)=O)cc1OC	-0.047	0	2	0.082
O=C1c2ccccc2NC(c2ccc(O)cc2)N1Cc1ccco1 (configuration not stated)	-0.053	-1	2	/
